Compound activity: PubChem, SRMLSC
The full list was thinned out, with hits kept by preference.
Lung fibro prol: antiproliferative effect on LL 47 fibroblasts – human, LL 47 cells, CellTiter-Glo luminescence, primary screen | LL 47 human lung fibroblast viability, ATP luminescence; stronger effect = lower value | viability, % at 10 µM | 85,000 compounds, 1.1% hits;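 active = viability at or below 50% in the single dose screen; inactive = viability above 50%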;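 also: compound exposure lasted 72 h before the ATP readout; 100% = median luminescence of untreated cell-only wells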
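Test system: LL 47 human lung fibroblasts / Incubation: 72 h compound exposure at 37 °C after overnight plating / Technique: luminescent ATP detection, CellTiter-Glo / Compound dosing: 0.1% DMSO in all compound wells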
HCT116 bCat-KO: primary screen for growth suppressors in beta-catenin knockout HCT116 cells (colon tumor, human) | HCT116 beta-catenin knockout viability, CellTiter-Glo, 60 h; stronger effect = lower value | viability, % at 10 µM | 140,000 compounds, 1.5% hits | AID 818, 2007;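 active = viability at or under a set limit, the compound median less 4 SD, cut at about 6% in these data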;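 also: 0% = Hyamine 1622 control at 20 µM and 100% = untreated cell control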
HUVEC prolif 384: inhibitors of HUVEC proliferation, primary screen, cell-based, 384-well | CellTiter-Glo luminescence, 72 h; stronger effect = lower value | viability, % at 10 µM (by protocol) | 86,000 compounds, 1.1% hits;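 active = viability at or below 30%; inactive = viability above 30%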;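 also: 100% = median luminescence of DMSO-only cell control wells on each plate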
PTEN del growth: growth suppression of PTEN-null HCT116, primary screen, cell-based, CellTiter-Glo; 140,000 compounds, 1.2% hits; viability, % at 10 µM; HCT116 PTEN-null viability, 60 h; stronger effect = lower value;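 active = viability at or below a set limit, 4 SD under the median of all tested compounds, cut at about 3.7% in these data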;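 also: PTEN knockout HCT116 line with beta catenin targeted HCT116 as companion control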
H69AR inhibit: proliferation blockers of H69AR lung cancer cells, primary screen, cell-based, human, 86K library | H69AR lung tumor viability, ATP luminescence, 72 h; stronger effect = lower value | viability, % at 10 µM | AID 598, 2007 | 85,000 compounds, 6% hits;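 active = viability at or below 40%; inactive = viability above 40%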;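 also: multidrug resistant small cell line overexpressing MRP-1 efflux transporter; 100% = mean luminescence of untreated control wells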
* = called active by the depositor; x = not tested or not shown.

SMILES | Lung fibro prol | HCT116 bCat-KO | HUVEC prolif 384 | PTEN del growth | H69AR inhibit
COc1cccc(C(=O)Oc2ccccc2/C=C\C(=O)c2cc3ccccc3o2)c1 | x | 2.2* | x | 1.1* | x
CCOC(=O)CCCCC(=O)c1[nH]c(=O)[nH]c1CSc1nnc2c3ccccc3n(C(C)C)c2n1 | x | 89 | x | 92 | x
Cc1cccc(OCc2nc(-c3cccnc3)no2)c1 | x | 95 | x | 91 | x
C=CCn1c(=O)[nH]c2cc(C(=O)N3CCN(c4cc(C)ccc4C)CC3)ccc2c1=O | 89 | 63 | 58 | 65 | 25*
O=C(Cn1cnc2ccccc21)Nc1cc(C(F)(F)F)ccc1N1CCOCC1 | 97 | 80 | 108 | 75 | 97
Cc1ccccc1NC(=S)NNc1ncc(C(F)(F)F)cc1Cl | x | 82 | x | 81 | x
CCOc1ccc2cc(C#N)c(SCC(=O)N3CCC(C)CC3)nc2c1 | 79 | 37 | 48 | 44 | 23*
COc1ccc(NC(=O)Cn2cnc3c(cnn3-c3ccc(C)c(C)c3)c2=O)c(OC)c1 | 94 | 44 | 56 | 11 | 8.3*
Cc1ccc(S(=O)(=O)Nc2cccc(-c3cn4ccsc4n3)c2)cc1 | 88 | 40 | 70 | 33 | 30*
Cc1ccc(Cl)cc1NC(=O)CSC(N)=O | 105 | 97 | 84 | 96 | 7.6*
COC(=O)c1c(C(=O)OC)n(CCCN)c2ccc(C)cc12 | 93 | 73 | 87 | 77 | 102
Clc1ccc(-c2nc(NCCN3CCOCC3)c3ccccc3n2)cc1 | 89 | 57 | 9.6* | 44 | 86
Cn1c(CS/C(N)=N/N=C/c2ccccc2)c(Br)c(=O)n1-c1ccccc1 | x | 94 | x | 101 | x
COc1cc(CCN2C(=O)c3cccc4cccc(c34)C2=O)c(S(=O)(=O)N2CCC(C)CC2)cc1OC | x | 85 | x | 83 | x
CC(C)(C)c1ccc(Cn2nnc3c(=O)[nH]c(C4CCCN(C(=O)Cc5cccs5)C4)nc32)cc1 (configuration not stated) | 96 | 81 | 77 | 41 | 17*
O=S(=O)(Nc1cc(Sc2cccc3cccnc23)c(O)c2ccccc12)c1ccccc1 | x | 1.3* | x | 1.2* | x
CC(=O)O[C@]1(C(C)=O)CC[C@H]2[C@@H]3C=C(Cl)C4=CC(=O)CC[C@]4(C)[C@H]3CC[C@@]21C | 80 | 65 | 87 | 62 | 19*
Cc1nc2c(c(=O)n1CCC1=CCCCC1)c1nc3ccccc3nc1n2/N=C/c1ccccc1 | 109 | 97 | 97 | 80 | 84
Cc1cc(C)c(NC(=O)/C(=C/c2ccccc2)c2ccccc2)c(C)c1 | x | 73 | x | 75 | x
CCSc1nnc(NC(=O)CCNS(=O)(=O)c2cc(Br)cnc2N)s1 | 95 | 91 | 88 | 105 | 39*
COc1ccc(-c2cnnc(N/N=C/c3ccc(O)c(O)c3)n2)cc1 | x | 4.5* | x | 2.9* | x
Cc1cccnc1NC(=O)c1c(O)c2cccc3c2n(c1=O)CCC3 | 96 | 88 | 75 | 78 | 2.8*
CCOC(=O)c1ccccc1NC(=O)c1c(O)c2ccccc2n(CC)c1=O | 102 | 69 | 111 | 73 | 40*
N#CC1=C(N)n2c(s/c(=C\c3ccco3)c2=O)=C(C#N)C1c1ccco1 (configuration not stated) | 92 | 91 | 75 | 90 | 38*
N#CC1=C(N)Oc2n[nH]c(-c3ccccc3)c2C1c1ccsc1 (configuration not stated) | 96 | 94 | 76 | 97 | 84
SMILES | Lung fibro prol | HCT116 bCat-KO | HUVEC prolif 384 | PTEN del growth | H69AR inhibit
C=CCSc1nccc(-c2nn(-c3ccc(C)cc3)ccc2=O)n1 | 64 | 19 | 59 | 18 | 21*
O=C1c2cccc3c(N4CCCCC4)ccc(c23)C(=O)N1c1ccccn1 | x | 66 | x | 66 | x
CC(C)Cn1ccc(=O)n(CC(C)C)c1=O | x | 93 | x | 103 | x
Cc1sc2ncnc(Sc3nnnn3-c3ccc(Cl)cc3)c2c1C | 67 | 4.9* | 9.9* | 5 | 1.4*
COc1cc(C2C(C#N)=C(N)Oc3cc(O)ccc32)cc(OC)c1OC (configuration not stated) | 47* | 18 | 54 | 17 | 27*
Cc1nc(Cl)c(C(=O)NC(=O)Nc2cccc(C(F)(F)F)c2)c(C)c1[N+](=O)[O-] | 94 | 92 | 78 | 88 | 6.7*
CC(C)n1cc(/C=C2/NC(=O)N(c3cccc(Cl)c3)C2=O)c2ccccc21 | 80 | 29 | 57 | 27 | 18*
CCC(C)NC(=O)C1=C(C)C(=O)OC12CCC(C)CC2 (configuration not stated) | 94 | 90 | 92 | 91 | 100
OC(COC(c1ccc(Cl)cc1)c1ccc(Cl)cc1)CN1CCCC1 (configuration not stated) | 88 | 9 | 71 | 13 | 25*
CCC(=O)N=c1sc2cc(F)cc(F)c2n1C | 94 | x | 77 | x | 87
O=C(Nc1ccc(Cl)c(Cl)c1)Nc1ccc(N2CCCC2)c(S(=O)(=O)Nc2ccccc2Cl)c1 | x | 1.6* | x | 1.4* | x
O=C(c1ccc(Cl)cc1)c1oc2ccccc2c1CS(=O)(=O)c1ccccc1 | x | 73 | x | 64 | x
CCCCCCCCC(=O)N/N=C/c1ccccn1 | x | 40 | x | 56 | x
CCN(CC)Cc1nc2c(c(=O)[nH]1)C1(CCCCC1)Cc1ccccc1-2 | 90 | 78 | 100 | 84 | 59
Cc1cc(NC(=O)CSc2nc3ccccc3c(=O)n2Cc2ccc(F)cc2)no1 | 74 | 102 | 72 | 99 | 40*
N#CC(C#N)C(c1ccsc1)c1c(-c2ccccc2)[nH][nH]c1=O (configuration not stated) | 95 | 94 | 99 | 100 | 94
COc1ccc(C(=O)N(Cc2ccccc2)Cc2cc3cc4c(cc3[nH]c2=O)OCCO4)cc1 | 42* | 98 | 28* | 95 | 18*
CC1(C)CC(=O)C2=C(C1)Nc1ccccc1N=C2 | 99 | 78 | 88 | 61 | 0.3*
O=C(NCc1ccco1)c1cnn2c(C(F)F)cc(-c3ccccc3)nc12 | 92 | 86 | 97 | 86 | 61
CCOC(=O)/C(C#N)=C\C1=C(N2CCCC2)CC(C)(CC)OC1 (configuration not stated) | 113 | 93 | 88 | 97 | 36*
Cc1cc(C)c2oc(-c3ccc(C)c(NC(=S)NC(=O)c4cccs4)c3)nc2c1 | x | 3.8* | x | 2.7* | x
CCOC(=O)c1sc2nc(CC(=O)OC)nc(NCc3ccco3)c2c1C | 96 | 79 | 97 | 67 | 64
Nc1ccc(C(=O)n2c3ccccc3c3ccccc32)cc1 | 50* | 13 | 45 | 15 | 19*
O=C1CCCC(O)=C1C(C#Cc1ccccc1)C1=C(O)CCCC1=O | 81 | 100 | 76 | 107 | 7.3*
CNc1ccc(Br)cc(C(=O)/C=C/c2cc(OC)ccc2OC)c1=O | 90 | 7 | 80 | 12 | 0.6*
